PMC3481545 (Biochemistry, 2012)

How the values were obtained:
[1] = bis-ANS fluorescence titration of receptor ECDs; type: binding; conditions: value in parenthesis
Outline: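 Receptor ECDs were expressed in E. coli as TRX/His-tag fusions, thrombin-cleaved, and purified (Ni-NTA, gel filtration, C18), then quantified by A280. bis-ANS was diluted from a 10 mM DMF stock into 50 mM Tris-HCl pH 7.5, 150 mM NaCl and titrated against fixed protein. Peak fluorescence versus dye concentration was fitted to a Hill equation for apparent K′, normalized to wild-type.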

Energy transfer = type: binding; conditions: value in parenthesis
Outline: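 Human receptor ECDs (wild-type, mutants, chimeras) were made as TRX/His-tag fusions in E. coli BL21(DE3), cut with thrombin, and purified by Ni-NTA, gel filtration and C18. Protein was quantified by A280. bis-ANS was diluted from a 10 mM DMF stock into 50 mM Tris-HCl pH 7.5, 150 mM NaCl. Tryptophan was excited at 295 nm, emission read 310–600 nm at 25°C, and K′ derived from energy transfer to bis-ANS, normalized to wild-type.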

[2] = test system: BMP-7-stimulated OC promoter activity in fetal rat calvaria (FRC) cells; assay: Osteocalcin promoter-Luciferase; type: cell-based; conditions: BMP-7 alone, 6 nM
Outline: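 Primary fetal rat calvaria cells were grown in αMEM+10% FBS and transfected with an OC promoter-luciferase plasmid via FuGENE 6 in OPTI medium with 8 U hyaluronidase. After 5 h, fresh medium was added overnight. Cells were then treated 24 h with 6 nM BMP-7, alone or with 20-fold molar excess soluble receptor ECD. Luciferase was read in lysates; mean±SEM of three independent measurements.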

Relative K′ of bis-ANS (Hill Eq.), normalized to wild-type [1]	Relative K′ of bis-ANS (energy transfer), normalized to wild-type (Energy transfer)	Molecule	Stimulation of OC promoter activity beyond the empty plasmid control [2] [fold]
1.0	0.9	S107P: BMPR-II ECD naturally occurring single-amino-acid-substitution mutant S107P (protein, left off: TRX, N-terminal, cleaved | His6, C-terminal, state not stated) ASQNQERLCAFKDPYQQDLGIGESRISHENGTILCSKGSTCYGLWEKSKGDINLVKQGCWSHIGDPQECHYEECVVTTTPPPIQNGTYRFCCCSTDLCNVNFTENFPPPDTTPLSPPHSFNRDET	–
1.0	1.0	BMPR-II Wild type: human recombinant BMPR-II receptor extracellular domain (ECD), wild type, expressed in E. coli (protein, left off: TRX, N-terminal, cleaved | His6, C-terminal, state not stated) ASQNQERLCAFKDPYQQDLGIGESRISHENGTILCSKGSTCYGLWEKSKGDINLVKQGCWSHIGDPQECHYEECVVTTTPPSIQNGTYRFCCCSTDLCNVNFTENFPPPDTTPLSPPHSFNRDET	–
1.0	1.0	ActR-IIB Wild type: human recombinant ActR-IIB receptor extracellular domain (ECD), wild type, expressed in E. coli (protein, UniProt Q13705 19-137, looked up, extracellular domain) extracellular domain: SGRGEAETRECIYYNANWELERTNQSGLERCEGEQDKRLHCYASWRNSSGTIELVKKGCWLDDFNCYDRQECVATEENPQVYFCCCEGNFCNERFTHLPEAGGPEVTYEPPPTAPTLLT	–

Continued, molecule first:

Molecule	Relative K′ of bis-ANS (Hill Eq.), normalized to wild-type [1]	Relative K′ of bis-ANS (energy transfer), normalized to wild-type (Energy transfer)	Stimulation of OC promoter activity beyond the empty plasmid control [2] [fold]
Y40G: BMPR-II ECD single-amino-acid-substitution mutant Y40G (protein, left off: TRX, N-terminal, cleaved | His6, C-terminal, state not stated) ASQNQERLCAFKDPGQQDLGIGESRISHENGTILCSKGSTCYGLWEKSKGDINLVKQGCWSHIGDPQECHYEECVVTTTPPSIQNGTYRFCCCSTDLCNVNFTENFPPPDTTPLSPPHSFNRDET	0.3	0.6	–
Y40P: BMPR-II ECD single-amino-acid-substitution mutant Y40P (protein, left off: TRX, N-terminal, cleaved | His6, C-terminal, state not stated) ASQNQERLCAFKDPPQQDLGIGESRISHENGTILCSKGSTCYGLWEKSKGDINLVKQGCWSHIGDPQECHYEECVVTTTPPSIQNGTYRFCCCSTDLCNVNFTENFPPPDTTPLSPPHSFNRDET	1.8	1.6	–
Y40Q: BMPR-II ECD single-amino-acid-substitution mutant Y40Q (protein, left off: TRX, N-terminal, cleaved | His6, C-terminal, state not stated) ASQNQERLCAFKDPQQQDLGIGESRISHENGTILCSKGSTCYGLWEKSKGDINLVKQGCWSHIGDPQECHYEECVVTTTPPSIQNGTYRFCCCSTDLCNVNFTENFPPPDTTPLSPPHSFNRDET	2.4	1.9	–
G47N: BMPR-II ECD naturally occurring single-amino-acid-substitution mutant G47N (protein, left off: TRX, N-terminal, cleaved | His6, C-terminal, state not stated) ASQNQERLCAFKDPYQQDLGINESRISHENGTILCSKGSTCYGLWEKSKGDINLVKQGCWSHIGDPQECHYEECVVTTTPPSIQNGTYRFCCCSTDLCNVNFTENFPPPDTTPLSPPHSFNRDET	2.9	2.3	–
Y40R: BMPR-II ECD single-amino-acid-substitution mutant Y40R (protein, left off: TRX, N-terminal, cleaved | His6, C-terminal, state not stated) ASQNQERLCAFKDPRQQDLGIGESRISHENGTILCSKGSTCYGLWEKSKGDINLVKQGCWSHIGDPQECHYEECVVTTTPPSIQNGTYRFCCCSTDLCNVNFTENFPPPDTTPLSPPHSFNRDET	1.1	0.9	–
BMP-7: Bone Morphogenetic Protein ligand provided by Stryker Biotech; BMPR-II ligand (protein) STGSKQRSQNRSKTPKNQEALRMANVAENSSSDQRQACKKHELYVSFRDLGWQDWIIAPEGYAAYYCEGECAFPLNSYMNATNHAIVQTLVHFINPETVPKPCCAPTQLNAISVLYFDDSSNVILKKYRNMVVRACGCH	–	–	14
